ChEMBL document CHEMBL1139268, “Camphor sulfonamide derivatives as novel, potent and selective CXCR3 antagonists” (Bioorg Med Chem Lett, 2009)
Converted amounts (≈) assume the structure as drawn.

Experiments:
[1] = target: T1, C-X-C chemokine receptor type 3 (Homo sapiens, UniProt P49682); experiment: Antagonist activity at human recombinant CXCR3 receptor expressed in CHO-K1 cells assessed as human IP10-induced calcium flux by FLIPR assay; format: functional, cell-based
T1 sequence (P49682 whole entry): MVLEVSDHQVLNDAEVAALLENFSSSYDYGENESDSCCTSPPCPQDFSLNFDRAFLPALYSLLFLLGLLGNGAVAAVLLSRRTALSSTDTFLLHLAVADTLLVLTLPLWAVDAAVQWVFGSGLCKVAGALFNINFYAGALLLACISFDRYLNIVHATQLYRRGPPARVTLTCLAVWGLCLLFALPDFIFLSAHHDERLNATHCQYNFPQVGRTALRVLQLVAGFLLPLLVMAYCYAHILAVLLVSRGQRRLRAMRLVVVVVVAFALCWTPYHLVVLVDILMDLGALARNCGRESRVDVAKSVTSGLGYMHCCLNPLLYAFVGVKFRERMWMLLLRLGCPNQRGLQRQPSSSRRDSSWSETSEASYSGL

[2] = target: T1, C-X-C chemokine receptor type 3; experiment: Antagonist activity at human recombinant CXCR3 receptor assessed as human IP10-induced calcium mobilization by FLIPR assay; format: functional; conditions: read-out: pA2 (converted)
[3] = target: T2, C-X-C chemokine receptor type 3 (Mus musculus, UniProt O88410); experiment: Antagonist activity at mouse recombinant CXCR3 expressed in human U2OS cells; format: functional, cell-based
T2 sequence (O88410 whole entry): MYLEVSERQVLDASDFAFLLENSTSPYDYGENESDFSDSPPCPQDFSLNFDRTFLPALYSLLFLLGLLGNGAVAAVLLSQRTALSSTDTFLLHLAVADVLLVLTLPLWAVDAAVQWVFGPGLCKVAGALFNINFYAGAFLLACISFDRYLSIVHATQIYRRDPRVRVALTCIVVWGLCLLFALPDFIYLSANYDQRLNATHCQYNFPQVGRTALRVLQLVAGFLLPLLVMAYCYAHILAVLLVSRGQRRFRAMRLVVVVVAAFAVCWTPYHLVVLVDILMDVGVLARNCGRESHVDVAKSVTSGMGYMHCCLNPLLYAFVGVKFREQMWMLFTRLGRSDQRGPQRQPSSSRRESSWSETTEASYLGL
Method in brief: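 Human U2OS cells were transiently transduced with a mixture of recombinant BacMam viruses, one expressing murine CXCR3 and one expressing chimeric G-protein Gqi5.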

Cytochrome P450 1A2 = target: T3, Cytochrome P450 1A2 (Homo sapiens, UniProt P05177); experiment: Inhibition of CYP1A2; format: ADME
T3 sequence (P05177 whole entry): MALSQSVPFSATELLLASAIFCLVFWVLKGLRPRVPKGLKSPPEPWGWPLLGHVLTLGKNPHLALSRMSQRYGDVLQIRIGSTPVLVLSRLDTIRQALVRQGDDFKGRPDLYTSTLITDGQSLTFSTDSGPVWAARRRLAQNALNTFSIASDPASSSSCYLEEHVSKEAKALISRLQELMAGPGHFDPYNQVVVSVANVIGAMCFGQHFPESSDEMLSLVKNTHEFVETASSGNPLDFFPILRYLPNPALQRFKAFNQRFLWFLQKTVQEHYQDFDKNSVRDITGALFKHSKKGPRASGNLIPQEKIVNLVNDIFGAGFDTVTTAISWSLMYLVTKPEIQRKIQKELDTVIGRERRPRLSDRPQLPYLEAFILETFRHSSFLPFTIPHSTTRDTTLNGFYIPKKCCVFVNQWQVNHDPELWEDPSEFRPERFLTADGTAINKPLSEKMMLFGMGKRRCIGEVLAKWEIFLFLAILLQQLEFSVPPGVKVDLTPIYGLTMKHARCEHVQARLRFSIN

Cytochrome P450 3A4 [4] = target: T4, Cytochrome P450 3A4 (Homo sapiens, UniProt P08684); experiment: Inhibition of CYP3A4 red; format: ADME
T4 sequence (P08684 whole entry): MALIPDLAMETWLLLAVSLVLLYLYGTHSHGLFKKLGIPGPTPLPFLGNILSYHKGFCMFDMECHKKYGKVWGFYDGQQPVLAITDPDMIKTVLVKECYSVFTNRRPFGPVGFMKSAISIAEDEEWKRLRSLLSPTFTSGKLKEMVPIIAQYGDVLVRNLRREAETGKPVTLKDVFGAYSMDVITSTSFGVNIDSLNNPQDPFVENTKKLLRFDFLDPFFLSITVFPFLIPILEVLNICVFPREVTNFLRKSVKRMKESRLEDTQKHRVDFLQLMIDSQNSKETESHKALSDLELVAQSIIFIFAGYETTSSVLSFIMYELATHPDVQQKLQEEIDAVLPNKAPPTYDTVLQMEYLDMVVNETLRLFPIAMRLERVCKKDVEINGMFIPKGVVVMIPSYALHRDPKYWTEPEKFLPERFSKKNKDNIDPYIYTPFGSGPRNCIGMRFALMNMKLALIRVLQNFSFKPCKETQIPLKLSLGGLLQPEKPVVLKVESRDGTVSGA

Cytochrome P450 3A4 [5] = target: T4, Cytochrome P450 3A4; experiment: Inhibition of CYP3A4 green; format: ADME
Cytochrome P450 2C9 = Cytochrome P450 2C9 (Homo sapiens, UniProt P11712); experiment: Inhibition of CYP2C9; format: ADME
Chain of Cytochrome P450 2C9 (P11712 whole entry): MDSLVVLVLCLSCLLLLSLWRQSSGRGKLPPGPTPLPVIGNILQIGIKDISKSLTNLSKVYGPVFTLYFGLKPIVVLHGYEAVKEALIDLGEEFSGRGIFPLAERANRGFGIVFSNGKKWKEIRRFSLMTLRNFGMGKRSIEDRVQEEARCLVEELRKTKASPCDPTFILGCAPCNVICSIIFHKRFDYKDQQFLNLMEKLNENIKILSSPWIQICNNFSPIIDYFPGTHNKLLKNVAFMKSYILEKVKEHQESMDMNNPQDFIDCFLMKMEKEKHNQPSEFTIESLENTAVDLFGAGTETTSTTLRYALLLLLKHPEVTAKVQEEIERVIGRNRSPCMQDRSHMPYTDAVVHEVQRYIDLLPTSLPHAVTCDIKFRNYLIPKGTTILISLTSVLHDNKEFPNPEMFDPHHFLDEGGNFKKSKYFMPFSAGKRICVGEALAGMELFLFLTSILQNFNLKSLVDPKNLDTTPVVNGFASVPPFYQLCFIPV

Cytochrome P450 2C19 = Cytochrome P450 2C19 (Homo sapiens, UniProt P33261); experiment: Inhibition of CYP2C19; format: ADME
Chain of Cytochrome P450 2C19 (P33261 whole entry): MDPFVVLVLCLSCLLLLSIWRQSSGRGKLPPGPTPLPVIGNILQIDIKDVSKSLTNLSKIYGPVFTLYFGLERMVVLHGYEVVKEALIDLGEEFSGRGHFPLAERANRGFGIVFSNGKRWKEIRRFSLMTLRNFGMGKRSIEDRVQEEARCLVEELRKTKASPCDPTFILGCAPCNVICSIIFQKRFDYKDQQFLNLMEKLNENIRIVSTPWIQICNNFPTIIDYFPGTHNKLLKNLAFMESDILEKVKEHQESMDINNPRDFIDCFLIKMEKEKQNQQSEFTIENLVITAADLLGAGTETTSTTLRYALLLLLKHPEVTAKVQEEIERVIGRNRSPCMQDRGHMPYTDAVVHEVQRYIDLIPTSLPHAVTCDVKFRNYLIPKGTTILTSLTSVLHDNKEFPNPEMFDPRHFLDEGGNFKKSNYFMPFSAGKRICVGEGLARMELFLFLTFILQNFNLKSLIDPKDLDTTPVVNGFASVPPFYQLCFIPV

Cytochrome P450 2D6 = Cytochrome P450 2D6 (Homo sapiens, UniProt P10635); experiment: Inhibition of CYP2D6; format: ADME
Chain of Cytochrome P450 2D6 (P10635 whole entry): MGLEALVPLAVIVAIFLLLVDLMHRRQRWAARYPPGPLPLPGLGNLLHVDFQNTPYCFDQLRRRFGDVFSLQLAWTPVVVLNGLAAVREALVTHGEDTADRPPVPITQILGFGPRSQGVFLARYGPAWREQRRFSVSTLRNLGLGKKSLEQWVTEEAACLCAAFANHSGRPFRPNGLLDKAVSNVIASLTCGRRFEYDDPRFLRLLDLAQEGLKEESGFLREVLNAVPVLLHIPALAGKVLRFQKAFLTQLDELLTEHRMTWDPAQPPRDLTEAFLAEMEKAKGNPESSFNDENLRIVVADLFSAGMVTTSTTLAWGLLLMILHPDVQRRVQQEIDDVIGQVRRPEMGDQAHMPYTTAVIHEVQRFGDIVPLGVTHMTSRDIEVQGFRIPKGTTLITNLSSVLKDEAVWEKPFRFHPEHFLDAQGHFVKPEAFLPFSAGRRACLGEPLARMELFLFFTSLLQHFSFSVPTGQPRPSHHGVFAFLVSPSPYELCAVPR

[6] = target: Voltage-gated inwardly rectifying potassium channel KCNH2 (Homo sapiens, UniProt Q12809); experiment: Binding affinity to human ERG
Chain of Voltage-gated inwardly rectifying potassium channel KCNH2 (Q12809 whole entry): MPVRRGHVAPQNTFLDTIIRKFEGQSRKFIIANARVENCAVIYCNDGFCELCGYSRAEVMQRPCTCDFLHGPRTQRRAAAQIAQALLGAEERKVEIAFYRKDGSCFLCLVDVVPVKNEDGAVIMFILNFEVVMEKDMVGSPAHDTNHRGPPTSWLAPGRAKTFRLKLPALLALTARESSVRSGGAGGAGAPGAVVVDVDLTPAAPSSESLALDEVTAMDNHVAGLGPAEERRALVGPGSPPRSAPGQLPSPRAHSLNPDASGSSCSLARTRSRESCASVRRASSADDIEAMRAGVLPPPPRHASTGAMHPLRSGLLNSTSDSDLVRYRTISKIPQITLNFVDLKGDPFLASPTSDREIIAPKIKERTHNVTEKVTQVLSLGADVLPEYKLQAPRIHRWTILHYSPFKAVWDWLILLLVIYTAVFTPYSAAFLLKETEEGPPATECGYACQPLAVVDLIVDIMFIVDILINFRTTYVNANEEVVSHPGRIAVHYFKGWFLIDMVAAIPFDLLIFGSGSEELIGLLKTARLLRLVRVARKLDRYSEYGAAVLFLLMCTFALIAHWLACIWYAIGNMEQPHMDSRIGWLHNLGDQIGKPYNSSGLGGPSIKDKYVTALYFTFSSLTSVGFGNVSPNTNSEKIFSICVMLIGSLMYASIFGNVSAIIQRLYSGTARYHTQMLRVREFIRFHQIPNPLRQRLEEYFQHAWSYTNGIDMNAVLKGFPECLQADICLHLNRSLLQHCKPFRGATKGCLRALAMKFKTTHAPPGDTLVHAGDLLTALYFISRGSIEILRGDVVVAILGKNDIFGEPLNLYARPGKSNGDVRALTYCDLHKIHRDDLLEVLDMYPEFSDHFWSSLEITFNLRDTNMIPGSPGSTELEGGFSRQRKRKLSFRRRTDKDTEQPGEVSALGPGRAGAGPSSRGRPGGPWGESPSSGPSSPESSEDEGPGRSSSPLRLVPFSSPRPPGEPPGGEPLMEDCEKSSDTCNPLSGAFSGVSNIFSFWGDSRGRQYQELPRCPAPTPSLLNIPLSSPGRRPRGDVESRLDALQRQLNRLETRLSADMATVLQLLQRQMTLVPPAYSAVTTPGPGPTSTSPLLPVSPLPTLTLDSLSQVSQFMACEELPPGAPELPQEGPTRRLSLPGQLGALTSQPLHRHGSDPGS

[7] = Permeability across artificial membrane; format: ADME; conditions: PAMPA; read-out: permeability
[8] = Aqueous solubility of the compound; format: physicochemical; conditions: buffer
[9] = Clearance in rat at 1.1 mg/kg, iv and 2.0 mg/kg, po; format: ADME, organism-based; conditions: in vivo
Rattus norvegicus = experiment: Half life in rat at 1.1 mg/kg, iv and 2.0 mg/kg, po; format: ADME, organism-based; conditions: in vivo
[10] = Volume of distribution at steady state in rat a 1.1 mg/kg, iv and 2.0 mg/kg, po; format: ADME, organism-based; conditions: in vivo, read-out: Vdss
[11] = Oral bioavailability in rat at 2.0 mg/kg; format: ADME, organism-based; conditions: in vivo

| IC50 [1] | Kb [2] | IC50 [3] | IC50 (Cytochrome P450 1A2) | IC50 (Cytochrome P450 3A4 [4]) | IC50 (Cytochrome P450 3A4 [5]) | IC50 (Cytochrome P450 2C9) | IC50 (Cytochrome P450 2C19) | IC50 (Cytochrome P450 2D6) | Papp [7] | solubility [8] | clearance [9] | t1/2 (Rattus norvegicus) | Vd [10] | bioavailability [11] | Compound | IC50 [6] |
| --- | --- | --- | --- | --- | --- | --- | --- | --- | --- | --- | --- | --- | --- | --- | --- | --- |
| 31.6 nM | 20 nM | 200 nM | > 25000 nM | > 25000 nM | 13600 nM | 4000 nM | 4000 nM | > 25000 nM |  |  |  |  |  |  | C[C@H]1CN(S(=O)(=O)C[C@]23CC[C@H](C[C@@H]2O)C3(C)C)CCN1c1ncc(C(F)(F)F)cc1F |  |
| 79.4 nM | 25.1 nM | 501 nM | 160 nM | 320 nM |  |  |  |  | 35.2 ×10⁻⁶ cm/s | 4 µg/mL (≈ 8.38 µM) | 108 mL/min/kg | 30 min | 2.2 L/kg | 8% | C[C@H]1CN(S(=O)(=O)C[C@]23CC[C@H](CC2=O)C3(C)C)CCN1c1ncc(C(F)(F)F)cc1F | > 63000 nM |
